Reference: publication PMC7611434 (Bioorganic chemistry, 2020)
Read-outs that look alike come from different tables or passages of the source.

Assays:
[1] = system: H2228 cells (non-small cell lung cancer, ALK-dependent); assay: cytotoxicity assay; format: cell-based, human; settings: for cytotoxic activity under hypoxia vs normoxia: H2228, 72 h, 1 % O2 vs 21 % O2; for IC50: read-out: IC50 cytotoxicity
[2] = system: H1993 cells (non-small cell lung cancer, c-MET-dependent); assay: cytotoxicity assay; format: cell-based, human; settings: for cytotoxic activity under hypoxia vs normoxia: H1993, 72 h, 1 % O2 vs 21 % O2; for IC50: read-out: IC50 cytotoxicity
Method in brief: (§1)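 MTT (EZ4U) viability in H1993 or in-house-established RUMH cells in RPMI 1640 with 10% FCS. Cells were seeded at 3-6x10³/well and recovered 24 h, then given increasing concentrations of test compound (final DMSO <1%). Exposure was 24 h or 72 h at 21% O₂ (normoxia) or 1% O₂ (hypoxia). IC50 came from full dose-response curves; one representative experiment in triplicate, mean ± SD.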

[3] = system: RUMH cells (renal cell carcinoma, c-MET-overexpressing); assay: cytotoxicity assay; format: cell-based, human; settings: for cytotoxic activity under hypoxia vs normoxia: 72 h, 1 % O2 vs 21 % O2; for IC50: read-out: IC50 cytotoxicity
Method in brief: as §1

ALK = settings: cell-free kinase assay
c-MET = settings: cell-free kinase assay
[4] = biological target: nitroreductase enzyme (E. coli) (Escherichia coli, UniProt P38489); settings: nitroreductase + NADH, pH 7.4, 37 °C, HPLC; for conversion of prodrug by nitroreductase: after 10 min
Chain of nitroreductase enzyme (E. coli) (P38489 whole entry): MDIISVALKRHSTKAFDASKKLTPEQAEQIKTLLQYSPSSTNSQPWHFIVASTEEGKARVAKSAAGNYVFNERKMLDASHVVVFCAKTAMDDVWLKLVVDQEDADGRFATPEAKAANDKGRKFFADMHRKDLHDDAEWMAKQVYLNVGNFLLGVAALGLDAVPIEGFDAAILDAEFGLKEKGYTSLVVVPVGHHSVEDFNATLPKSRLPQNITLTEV

solubility in PBS = format: physicochemical
[5] = stability assay in buffer, medium and serum; format: in vitro ADME; settings: pure serum (FCS), 37 °C, up to 72 h
stability down to pH 1 = format: physicochemical; settings: down to pH 1, 24 h, 37 °C; data not shown
[6] = system: HACAT (keratinocytes from human skin); assay: cytotoxicity in non-malignant cells; format: cell-based; settings: normoxic, 72 h
Method in brief: (§2)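 Non-malignant HACAT keratinocytes or HLF lung fibroblasts in RPMI 1640 with 10% FCS, under normoxia (37 °C, 21% O₂, 5% CO₂). Cells were seeded at 3-6x10³/well and recovered 24 h. They were then exposed for 72 h to increasing concentrations of test compound diluted from DMSO stock (final DMSO <1%). Viability was read by MTT (EZ4U), with IC50 fitted from full dose-response curves.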

[7] = system: HLF (fibroblasts from human lung); assay: cytotoxicity in non-malignant cells; format: cell-based; settings: normoxic, 72 h
Method in brief: as §2

c-MET phosphorylation = c-MET phosphorylation (Homo sapiens, UniProt P08581); assay: Western blot of c-MET phosphorylation in H1993 cells; format: cell-based; settings: H1993, 24 h
Chain of c-MET phosphorylation (P08581 25-1390): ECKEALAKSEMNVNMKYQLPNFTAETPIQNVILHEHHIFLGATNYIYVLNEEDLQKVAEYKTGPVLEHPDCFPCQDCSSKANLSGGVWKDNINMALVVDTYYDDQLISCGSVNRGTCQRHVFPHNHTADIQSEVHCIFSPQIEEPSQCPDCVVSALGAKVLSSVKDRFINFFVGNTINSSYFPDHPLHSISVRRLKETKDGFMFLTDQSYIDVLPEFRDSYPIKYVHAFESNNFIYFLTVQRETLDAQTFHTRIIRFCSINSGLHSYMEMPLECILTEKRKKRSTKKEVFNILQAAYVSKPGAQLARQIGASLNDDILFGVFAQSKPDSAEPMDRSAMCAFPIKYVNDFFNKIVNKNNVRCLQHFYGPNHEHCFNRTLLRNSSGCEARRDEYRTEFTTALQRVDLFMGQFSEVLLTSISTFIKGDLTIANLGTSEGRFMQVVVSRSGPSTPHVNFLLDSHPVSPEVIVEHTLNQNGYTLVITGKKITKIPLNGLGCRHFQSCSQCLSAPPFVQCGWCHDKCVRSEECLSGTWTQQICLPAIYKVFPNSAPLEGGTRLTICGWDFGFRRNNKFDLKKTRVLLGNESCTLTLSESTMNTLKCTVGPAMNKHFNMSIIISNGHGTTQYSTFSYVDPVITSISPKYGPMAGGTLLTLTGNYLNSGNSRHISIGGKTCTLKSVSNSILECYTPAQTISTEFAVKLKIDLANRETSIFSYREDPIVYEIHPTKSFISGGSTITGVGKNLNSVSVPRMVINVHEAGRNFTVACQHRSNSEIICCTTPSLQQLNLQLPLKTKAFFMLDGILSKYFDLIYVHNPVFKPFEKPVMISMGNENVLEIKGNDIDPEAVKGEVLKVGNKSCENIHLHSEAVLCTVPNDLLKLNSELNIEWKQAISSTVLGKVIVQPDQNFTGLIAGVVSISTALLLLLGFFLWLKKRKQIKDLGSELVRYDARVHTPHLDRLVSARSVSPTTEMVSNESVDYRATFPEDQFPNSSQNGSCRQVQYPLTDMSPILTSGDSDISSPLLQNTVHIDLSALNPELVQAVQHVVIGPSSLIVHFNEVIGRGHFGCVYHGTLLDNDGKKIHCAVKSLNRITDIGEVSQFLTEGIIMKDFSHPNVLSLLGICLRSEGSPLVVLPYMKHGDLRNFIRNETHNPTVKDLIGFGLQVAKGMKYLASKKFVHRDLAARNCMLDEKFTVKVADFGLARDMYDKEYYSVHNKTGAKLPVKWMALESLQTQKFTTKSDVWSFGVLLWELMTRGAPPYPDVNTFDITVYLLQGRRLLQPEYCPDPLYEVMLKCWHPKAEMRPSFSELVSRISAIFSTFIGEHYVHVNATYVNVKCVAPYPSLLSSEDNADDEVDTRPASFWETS

ERK 1/2 phosphorylation = assay: Western blot of ERK 1/2 phosphorylation in H1993 cells; format: cell-based, human; settings: H1993, 24 h
Method in brief: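 H1993 cells in RPMI 1640 with 10% FCS were plated at 8x10⁵ cells/dish and allowed 24 h recovery. They were exposed for 24 h to DMSO-diluted test compound (final DMSO <1%) at 21% or 1% O₂. Lysates were run on SDS-PAGE/PVDF and probed for p-ERK 1/2 (Thr202/Tyr204), ERK 1/2 and β-actin (all 1:1000), with HRP secondaries at 1:10000. Read-out: p-ERK/ERK ratio after β-actin normalisation.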

[8] = biological target: c-MET phosphorylation in H1993 tumor tissue (Homo sapiens, UniProt P08581); assay: H1993 xenograft, immunohistochemistry of p-c-MET; format: in vivo; settings: 24 h, H1993 s.c. in SCID mice
Chain of c-MET phosphorylation in H1993 tumor tissue (P08581 25-1390): as above

[9] = system: H1993 tumor cell proliferation (Ki-67); assay: H1993 xenograft, immunohistochemistry of Ki-67 and tumor histology; format: in vivo, SCID mice; settings: 24 h
[10] = H2228, 24 h treatment, MTT, 1 % O2 or 21 % O2
[11] = H1993, 24 h treatment, MTT, 1 % O2 or 21 % O2
[12] = RUMH, 24 h treatment, MTT, 1 % O2 or 21 % O2

For `C[C@@H](Oc1cc(-c2cnn(C3CCNCC3)c2)cnc1NCc1cnc([N+](=O)[O-])n1C)c1c(Cl)ccc(F)c1Cl` [prodrug B, (R)-3-(1-(2,6-dichloro-3-fluorophenyl)ethoxy)-N-((1-methyl-2-nitro-1H-imidazol-5-yl)methyl)-5-(1-(piperidin-4-yl)-1H-pyrazol-4-yl)pyridin-2-amine *2TFA], the IC50 cytotoxicity [1, 10] was “distinct anticancer activity in a range similar to crizotinib”, the IC50 cytotoxicity [2, 11] was “distinct anticancer activity in a range similar to crizotinib” and the IC50 cytotoxicity [3, 12] was “distinct anticancer activity in a range similar to crizotinib”. For the same compound, the “lower inhibitory potential compared to crizotinib (IC50 ratio)” value (shortened to “lower inhibitory potential … (IC50 ratio)”) (ALK) was > 143 fold, the “lower inhibitory potential … (IC50 ratio)” value (c-MET) was 64 fold and the “release of crizotinib as main product” value [4] was “no formation of crizotinib”. The “conversion of prodrug by nitroreductase” value [4] was “could not be activated”.

For `C[C@@H](Oc1cc(-c2cnn(C3CCNCC3)c2)cnc1NC(=O)OCc1cnc([N+](=O)[O-])n1C)c1c(Cl)ccc(F)c1Cl` [prodrug A, (1-methyl-2-nitro-1H-imidazol-5-yl)methyl (R)-(3-(1-(2,6-dichloro-3-fluorophenyl)ethoxy)-5-(1-(piperidin-4-yl)-1H-pyrazol-4-yl)pyridin-2-yl)carbamate*1.5TFA], the solubility (solubility in PBS; phosphate-buffered saline (PBS), room temperature) was > 20 mg/mL, the “stability in pure serum” value [5] was “no significant degradation” and the “stability at low pH” value (stability down to pH 1) was “confirmed the stability”. For the same compound, the “cytotoxic activity under hypoxia vs normoxia” value [1] was “similarly active”, the IC50 [1, 10] was > 25 µM and the “cytotoxic activity under hypoxia vs normoxia” value [2] was “promising hypoxia-mediated activity”. The IC50 [2, 11] was > 25 µM, the “cytotoxic activity under hypoxia vs normoxia” value ([3]; RUMH) was “promising hypoxia-mediated activity” and the IC50 [3, 12] was > 25 µM. The “activity against non-malignant cells in comparison to free crizotinib” value [6] was “distinctly reduced activity”, the “activity against non-malignant cells in comparison to free crizotinib” value [7] was “distinctly reduced activity” and the “inhibition of c-MET phosphorylation” value (c-MET phosphorylation; hypoxia (1 % O2), 5 μM) was 40%. For the same compound, the “inhibition of c-MET phosphorylation” value (c-MET phosphorylation; hypoxia (1 % O2), 10 μM) was 70%, the “inhibition of c-MET phosphorylation” value (c-MET phosphorylation; normoxia (21 % O2), up to 10 μM) was < 10% and the “inhibition of ERK 1/2 phosphorylation signal” value (ERK 1/2 phosphorylation; hypoxia (1 % O2), 5 μM) was ~ 60%. For the same compound, the “inhibition of ERK 1/2 phosphorylation signal” value (ERK 1/2 phosphorylation; hypoxia (1 % O2), 10 μM) was ~ 80%, the “inhibition of ERK 1/2 phosphorylation signal” value (ERK 1/2 phosphorylation; normoxia (21 % O2), 5 μM) was < 10% and the “c-MET phosphorylation in tumor tissue” value ([8]; 38.5 mg/kg i.v., single dose) was “significant inhibition”. The “level of p-c-MET in tumor tissue” value ([8]; 89.2 mg/kg p.o.) was “did not significantly change”, the “cell proliferation (Ki-67) in tumor tissue” value ([9]; 38.5 mg/kg i.v., single dose, H1993 s.c. in SCID mice) was “inhibition of cell proliferation” and the “tumor histology (tumor:stroma ratio)” value ([9]; 38.5 mg/kg i.v., single dose, data not shown) was “reduction of the tumor:stroma ratio”. For the same compound, the “Ki-67 expression in tumor tissue” value ([9]; 89.2 mg/kg p.o., H1993 s.c. in SCID mice) was “did not significantly change”, the “lower inhibitory potential … (IC50 ratio)” value (ALK) was 42 fold and the “lower inhibitory potential … (IC50 ratio)” value (c-MET) was 33 fold. The “release of crizotinib as main product” value [4] was “about 80%” and the “conversion of prodrug by nitroreductase” value [4] was “complete conversion”.

With `C[C@@H](Oc1cc(-c2cnn(C3CCNCC3)c2)cnc1N)c1c(Cl)ccc(F)c1Cl` [crizotinib, reference compound] the solubility (solubility in PBS; phosphate-buffered saline) was < 0.5 mg/mL, the IC50 ([2]; Homo sapiens, NCI-H1993, 24 h) was ~20 µM and the IC50 ([3]; Homo sapiens, 24 h) was ~20 µM. The “Ki-67 expression in tumor tissue” value ([9]; 50 mg/kg p.o., H1993 s.c. in SCID mice) was “slight impact”.

With `Cn1c(COP(=O)(NCCBr)NCCBr)cnc1[N+](=O)[O-]` [TH-302, reference compound] the “cytotoxic activity under hypoxia vs normoxia” value [1] was “significant anticancer activity under low oxygen levels”, the IC50 ([1]; Homo sapiens, NCI-H2228, 24 h) was > 25 µM and the “cytotoxic activity under hypoxia vs normoxia” value [2] was “significant anticancer activity under low oxygen levels”. For the same compound, the IC50 ([2]; Homo sapiens, NCI-H1993, 24 h) was > 25 µM, the IC50 ([3]; Homo sapiens, 24 h) was > 25 µM and the “cytotoxic activity under hypoxia vs normoxia” value ([3]; RUMH) was “significant anticancer activity under low oxygen levels”.
